# This is a sample that favours compounds with a hit; in the whole collection about 12% have one here.
# PKD1 inh – inhibitors of human PKD1 kinase, biochemical, fluorescence polarization; inhibition, % (test concentration not listed); PKD1 kinase fluorescence polarization assay; AID 797, 2007; actives 0.056% (n = 200,000)
# CHOP inh – inhibitors of CHOP promoter induction, primary screen, cell-based, unfolded protein response, luciferase reporter; CHO-K1 CHOP-promoter luciferase, tunicamycin-induced, 15-18 h; actives 3.8% (n = 220,000); inhibition, % at 10 µM;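 active means compounds that reduced the stress-induced luciferase reporter signal by more than about 70% of percent inhibition, limit read from the data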
# L major viab – Leishmania major promastigote growth inhibition, primary screen | Leishmania major promastigotes, resazurin fluorescence viability | inhibition, % at 10 µM | actives 9% (n = 200,000);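 further: promastigotes grown with compound for 44 hours at 28 °C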
# Arbovirus anti – antivirals against arbovirus infection, primary screen, cell-based, full library, 10K replicate subset | arbovirus infection cell-based antiviral screen | AID 1251, 2008 | inhibition, % at 10 µM | actives 0.37% (n = 200,000); in the data active means inhibition above about 30%
# Rad51 HR inh – human RAD51 strand exchange inhibitors, primary screen, biochemical, fluorescence; hRad51 DNA strand exchange, fluorescence dequenching; DNA repair protein RAD51 homolog 1 (Homo sapiens), Q06609; actives 0.085% (n = 200,000); inhibition, % at 10 µM; AID 1385, 2008;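 active means inhibition above 40% at the single screening dose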
# Target sequence (Q06609 whole entry, looked up): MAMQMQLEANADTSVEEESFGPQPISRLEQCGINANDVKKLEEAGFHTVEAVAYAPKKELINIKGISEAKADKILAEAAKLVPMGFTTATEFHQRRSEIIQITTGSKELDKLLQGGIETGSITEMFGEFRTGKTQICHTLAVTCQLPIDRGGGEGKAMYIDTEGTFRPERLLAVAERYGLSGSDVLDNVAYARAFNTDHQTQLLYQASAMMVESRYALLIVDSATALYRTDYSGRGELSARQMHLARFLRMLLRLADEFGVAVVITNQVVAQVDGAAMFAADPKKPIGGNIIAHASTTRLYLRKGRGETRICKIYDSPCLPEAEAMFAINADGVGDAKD
#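 Material: hRad51 filaments on single-stranded DNA; Reagent: Donor/quencher-labelled 47-bp dsDNA substrate; Compound: 10 µM final, single point; Schedule: 37 °C 15-min filament assembly, 30-min compound preincubation, 15-min exchange; Technique: FRET fluorescence, excitation 485 nm, emission 520 nm; Benchmarks: control wells and blank wells on each plate.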
# Wee1 degr inh – Wee1 degradation inhibitors, primary screen, cell-based, HeLa, Wee1K328M-luciferase, luminescence; Wee1-like protein kinase (Homo sapiens), P30291; HeLa Luc-Wee1K328M stability; 100% = proteasome inhibitor MG132 effect; reporter increase, % at 5 µM; actives 1.2% (n = 220,000);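 active means activation above the mean of all tested compounds plus 3 SD, set per screening run, cut at about 8.8% in these data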;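 further: cells exposed to compound for 20 h before luminescence read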
# Numbers stand for hits; – = inactive; · = no result shown. Unless noted, no stated cut-off is given here; in the data, active means inhibition above about 50%; inactive means the rest.
SMILES,PKD1 inh,CHOP inh,L major viab,Arbovirus anti,Rad51 HR inh,Wee1 degr inh
Cn1nnnc1SC1CC(=O)N(c2ccccc2)C1=O (configuration not stated),–,–,–,–,·,–
Cn1c2c(c(=O)[nH]c1=O)C(c1cccc(O)c1)C1=C(N2)c2ccccc2C1=O (configuration not stated),–,–,–,–,–,–
COc1cc(/C=N/N=C2\CC3CCC2(C)C3(C)C)ccc1O (configuration not stated),–,77,–,–,·,–
COc1ccc(NC(=O)CN2CCN(C(=S)NC3CCCC3)CC2)cc1,·,–,·,·,–,–
CCCCSC1(SCCCC)N=C(N)C2(C#N)C(c3ccccc3)NC(C)=C(C)C12C#N (configuration not stated),–,75.6,–,–,–,–
CC(=O)NCCCc1nc2ccccc2n1Cc1ccccc1F,·,–,·,·,–,–
COC(CN(C(=O)CCl)C(C(=O)NC1CCCCC1)c1ccc(C)cc1)OC (configuration not stated),–,–,72,–,–,–
NS(=O)(=O)c1cccc(NS(=O)(=O)c2ccc(/C=C/C(=O)O)cc2)c1,·,–,·,·,–,–
CCOc1nc(NCCc2ccc(OC)c(OC)c2)nc(NC(C)(C)CO)n1,–,–,53,–,–,–
O=C(CSc1nc2ccccc2s1)Nc1cc(S(=O)(=O)N2CCOCC2)ccc1O,–,–,–,–,–,–
COc1ccc(C2(CNC(=O)c3ccc(OC)c([N+](=O)[O-])c3)CCCCC2)cc1OC,–,–,87,–,–,–
COc1ccccc1NS(=O)(=O)c1cccc(NC(=O)NCCCl)c1,·,–,·,·,·,11
COC(=O)c1sccc1NC(=S)N1CCN(c2cc(C)ccc2C)CC1,–,–,82,–,–,–
O=c1c2ccccc2nc2n1-c1ccccc1CCC2,–,–,–,–,–,–
Cc1ccc(S(=O)(=O)c2c(COC(=O)c3ccccc3Cl)c(-c3ccccc3)nn2C)cc1,–,–,61,–,–,–
COc1ccc(CN2CCSCC2)cc1C,–,–,78.4,–,·,–
OC1(c2ccccc2)c2ccccc2-c2ncccc21 (configuration not stated),–,–,–,–,–,–
N#Cc1ccc(C(=O)CSc2n[nH]c(=O)n2-c2cccnc2)cc1,·,–,·,·,–,–
COc1cccc(C(=O)C2CCCN(C/C=C/c3ccccc3OC)C2)c1 (configuration not stated),–,–,–,–,–,–
O=C(CCCC(=O)N(c1ccc2c(c1)OCCO2)C(C(=O)NC1CCCCC1)c1ccc(F)cc1)Nc1ccccn1 (configuration not stated),–,–,–,–,–,–
Cc1ccc(Nc2nc(N)nc(-c3oc4ccccc4c3C)n2)cc1,–,–,–,–,·,–
O=C(Cn1nc([N+](=O)[O-])nc1Br)NC(c1ccccc1)c1ccccc1,–,–,78.6,–,–,–
Cc1ccc(-n2c(-c3ccccc3)c[n+]3c2CCC3)cc1,–,–,98,–,–,–
CCOC(=O)C1CCN(C(=O)CN2C(=O)C(CC)Oc3ccccc32)CC1 (configuration not stated),–,–,–,–,–,–
Cc1ccc(S(=O)(=O)N2CN(Cc3ccco3)c3nc4ccccc4nc32)cc1,–,–,58,–,–,–
SMILES,PKD1 inh,CHOP inh,L major viab,Arbovirus anti,Rad51 HR inh,Wee1 degr inh
CCn1c(COc2ccc(=O)n(-c3ccccc3)n2)n[nH]c1=S,–,–,–,–,–,–
CCC(C)NS(=O)(=O)c1ccc(NC(=O)C(Sc2ccccc2)c2ccccc2)cc1 (configuration not stated),–,–,68,–,–,–
COc1ccc(-c2nnn(CC(=O)N3CCN(c4ccc(F)cc4)CC3)n2)cc1,·,–,·,·,–,–
COC(=O)[C@@]1(Cc2ccc(F)cc2)[C@H]2c3cc(C(=O)N(C)C)n(Cc4ccc(OC(F)(F)F)cc4)c3C[C@H]2CN1C(=O)c1ccccc1,–,–,82.8,–,·,–
COc1ccccc1N1CCN(C(=S)Nc2cccc(C)c2)CC1,–,–,–,–,–,–
O=C(/C=C/c1ccc(OC2CSC2)cc1)c1ccc(Cl)cc1,–,–,54,–,–,–
C/C(=N\NC(=O)c1ccc(O)cc1)c1ccc2c(c1)Nc1ccccc1S2,–,–,75,–,–,–
O=[N+]([O-])c1cccc(-c2nc(N3CCOCC3)c3ccccc3n2)c1,–,–,–,–,–,–
Cc1cccc(C(=O)NC(=S)NNC(=O)c2ccccc2Cl)c1,–,86,–,–,–,–
Cc1cc(Cl)cc(C)c1OCCCCN1CCOCC1,–,–,100,–,–,–
O=C(O)c1cc(O)ccc1NC(=O)c1cccc2ccccc12,·,–,·,·,–,–
C=CCOC(=O)N1CCN(c2cccc(C(F)(F)F)c2)CC1,–,81,–,–,–,–
Cc1c(Cl)c([N+](=O)[O-])nn1CCCC(=O)N(Cc1ccccc1)Cc1ccccc1,–,73,–,–,·,–
COc1ccc(C)cc1NCc1cc(=O)oc2cc(-c3ccccc3)c(O)cc12,–,93.1,–,–,–,–
O=C(O/N=C1\CCCc2ccccc21)c1ccc(F)cc1,–,71.5,–,–,–,–
COc1ccc(NC(=S)N(Cc2cccnc2)Cc2cc3cc(OC)c(OC)cc3[nH]c2=O)cc1,–,–,–,–,·,–
O=C(C[n+]1cc(-c2ccc(Cl)c(Cl)c2)n2c1CCC2)N1c2ccccc2Sc2ccccc21,–,–,54,–,–,–
Cc1ccccc1N(CC(=O)N/N=C/c1ccc(N(C)C)cc1)C(=O)c1ccccc1,–,–,99,–,–,–
O=C(O/N=C\c1ccc(N2CCCCC2)c([N+](=O)[O-])c1)c1cccc(C(F)(F)F)c1,–,–,–,–,–,–
O=C(NNc1nc(-c2ccc(Cl)cc2)cs1)c1ccco1,–,–,58,–,–,–
CCOC(=O)Cc1nc(-c2cccc(C(F)(F)F)c2)no1,–,–,–,–,–,–
Cc1cc(-n2c(C)cc(C(=O)CCl)c2C)no1,–,–,100.6,–,–,–
CCOC(=O)N1CCN(C(=O)CSCc2ccccc2Cl)CC1,–,–,–,–,–,–
COC(=O)c1ccc2c(=O)[nH]c(CSc3nnc(C(F)(F)F)n3C)nc2c1,–,–,56,–,–,–
O=C(c1cc([N+](=O)[O-])[nH]n1)N1CCSCC1,·,–,·,·,–,–
Cc1ccccc1N1C(=O)c2cccc([N+](=O)[O-])c2C1=O,–,–,–,–,–,–
N#C/C(=C\c1ccc(C(=O)O)cc1)c1nc2sc3c(c2c(=O)[nH]1)CCCC3,·,–,·,·,–,–
COc1ccc(C(=O)NNC(=O)c2ccc(C(C)(C)C)cc2)cc1,–,84,–,–,–,–
CCC/C(O)=C1\C(=O)CC(C)(C)CC1=Nc1ccccc1O,–,–,–,–,–,–

# Screens: PubChem, several laboratories
